Results gathered from unrelated publications.
ABHD6: Monoacylglycerol lipase ABHD6 (ABHD6, Homo sapiens, UniProt Q9BV23)
DRD4: D(4) dopamine receptor (DRD4, Homo sapiens, UniProt P21917)
HTR5A: 5-hydroxytryptamine receptor 5A (HTR5A, Homo sapiens, UniProt P47898)
PI4KA: Phosphatidylinositol 4-kinase alpha (PI4KA, Homo sapiens, UniProt P42356)

| SMILES | target | test | test system | setting | inhibition |
| --- | --- | --- | --- | --- | --- |
| O=C(Oc1nsnc1N1CCC(Cc2ccccc2)CC1)N1CCCCC1 | ABHD6 | enzyme activity, inhibitor, fluorescence | – | 1 µM, lysate | 15% |
| N#Cc1cc(Cn2c(N3CCCC3)nc3ccccc32)ccc1F | DRD4 | ligand displacement | – | 10 µM | -0.93% |
| Cn1cnc(Br)c1C1=CN(c2ncnc3[nH]cnc23)CCS1 | Mitogen-activated protein kinase kinase kinase 19 (MAP3K19, Homo sapiens, UniProt Q56UN5) | enzyme activity, inhibitor, radiometric | – | 50 nM | 29.5% |
| O=C(Oc1nsnc1N1CCC(c2ccccc2)CC1)N1CCCCC1 | ABHD6 | enzyme activity, inhibitor, fluorescence | – | 1 µM, lysate | 41% |
| COc1cc2c3c(c1OC)-c1cc4c(cc1CC3N(CC1CC1)CC2c1ccccc1)OCO4 (stereo not shown) | HTR5A | ligand displacement, radioligand | – | 10 µM | -18.2% |
| O=C(CSc1nc2nccnc2c(=O)n1CCc1ccccc1)Nc1ccccc1 | PI4KA | enzyme activity, inhibitor | – | 10 µM | < 20% |
| CCCNc1nc2ccccc2n1Cc1ccc(Cl)cc1 | DRD4 | ligand displacement | – | 10 µM | 2.14% |
| O=C(CSc1nc2nccnc2c(=O)n1CCc1ccccc1)Nc1nccs1 | PI4KA | enzyme activity, inhibitor | – | 10 µM | -5% |
| CCN(CC)c1ccc(C2Nc3ccc(C(=O)c4ccccc4)cc3NC3=C2C(=O)CC(C)(C)C3)cc1 (stereo not shown) | HTR5A | ligand displacement, radioligand | – | 10 µM | 85% |
| CCN1CCN(Cc2ccc(NC(=O)c3ccc(C)c(Oc4ccnc5[nH]ccc45)c3)cc2C(F)(F)F)CC1 | PI4KA | target engagement in cells, inhibitor, chemoproteomics | Huh-7 | 10 µM | -10.4% |
| CN1CC(Oc2cnc(C#N)cc2-c2ccn3nc(NC(=O)C4CC4)cc3c2)C1 | Tribbles homolog 2 (TRIB2, Homo sapiens, UniProt Q92519) | enzyme activity, inhibitor | – | 1 µM | 9% |
| CS(=O)(=O)Nc1cccc(-c2csc(NC(=O)CSc3nc4nccnc4c(=O)n3CCc3ccccc3)n2)c1 | Atypical kinase COQ8A, mitochondrial (COQ8A, Homo sapiens, UniProt Q8NI60) | enzyme activity, inhibitor | – | 10 µM | 14% |
| CC(C)C[C@H](NC(=O)[C@H](CC(C)C)NC(=O)CNC(=O)[C@H](C)NC(=O)[C@H](C)NC(=O)[C@H](CCCNC(=N)N)NC(=O)CNC(=O)CCCCNC(=O)[C@H](CCCCN)NC(=O)[C@H]1CCCN1C(=O)[C@H](CCCCN)NC(=O)[C@H](CCCCN)NC(=O)[C@H](CCCCN)NC(=O)[C@H](CCCCN)NC(=O)[C@H](Cc1ccc(O)cc1)NC(=O)[C@@H](N)Cc1c[nH]c2ccccc12)C(N)=O | Neuropeptides B/W receptor type 1 (NPBWR1, Homo sapiens, UniProt P48145) | calcium signal, antagonist | – | 10 µM | 95% |
